pIC50: −log10 of the molar value.
Assays:
Collagenase 3 = Collagenase 3 (Homo sapiens, UniProt P45452)
[1] = molecular target: 72 kDa type IV collagenase (Homo sapiens, UniProt P08253); test: In vitro selective inhibition against matrix metalloprotease-2 (MMP-2) using fluorimetric assay
[2] = molecular target: Matrix metalloproteinase-9 (Homo sapiens, UniProt P14780); test: In vitro selective inhibition against Matrix metalloprotease-9 (MMP-9) using fluorimetric assay
THP-1 = test: Selective inhibition of the cellular TNF alpha release from LPS-stimulated THP-1 cells; type: functional, cell-based; conditions: Homo sapiens
Matrilysin = molecular target: T1, Matrilysin (Homo sapiens, UniProt P09237); test: Inhibition of Matrix metalloprotease-7 (MMP-7) in fluorimetric assay
T1 sequence (P09237 whole entry): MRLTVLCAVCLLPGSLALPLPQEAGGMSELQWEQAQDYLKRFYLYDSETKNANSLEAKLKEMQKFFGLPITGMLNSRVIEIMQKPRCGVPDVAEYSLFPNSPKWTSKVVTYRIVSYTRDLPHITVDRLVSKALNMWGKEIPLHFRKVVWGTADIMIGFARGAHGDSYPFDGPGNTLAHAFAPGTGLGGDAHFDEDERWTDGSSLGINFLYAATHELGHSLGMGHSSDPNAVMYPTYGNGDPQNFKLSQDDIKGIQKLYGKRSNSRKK

Interstitial collagenase = molecular target: T2, Interstitial collagenase (Homo sapiens, UniProt P03956); test: In vitro selective inhibition against matrix metalloprotease-1 (MMP-1) using a fluorimetric assay
T2 sequence (P03956 whole entry): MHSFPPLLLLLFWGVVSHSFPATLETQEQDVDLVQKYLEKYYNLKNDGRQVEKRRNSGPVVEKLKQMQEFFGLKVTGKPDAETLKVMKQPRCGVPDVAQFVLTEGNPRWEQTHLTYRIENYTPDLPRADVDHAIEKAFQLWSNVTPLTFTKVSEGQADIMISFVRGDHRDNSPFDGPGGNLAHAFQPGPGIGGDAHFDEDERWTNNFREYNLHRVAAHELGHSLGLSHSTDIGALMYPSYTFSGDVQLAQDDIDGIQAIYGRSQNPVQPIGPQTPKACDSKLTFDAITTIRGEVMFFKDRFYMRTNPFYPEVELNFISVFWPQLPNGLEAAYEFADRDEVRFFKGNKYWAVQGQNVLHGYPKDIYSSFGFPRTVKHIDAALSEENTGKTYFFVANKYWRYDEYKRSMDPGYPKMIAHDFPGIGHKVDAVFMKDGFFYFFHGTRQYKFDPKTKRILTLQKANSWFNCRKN

Stromelysin-1 = Stromelysin-1 (Homo sapiens, UniProt P08254); test: Inhibition of Matrix metalloprotease-3 (MMP-3) in fluorimetric assay
Neutrophil collagenase = Neutrophil collagenase (Homo sapiens, UniProt P22894); test: Inhibition of Matrix metalloprotease-8 (MMP-8) in fluorimetric assay
[3] = AUC in monkey; type: ADME; set-up: concentration or dose not given beside the values; conditions: simiiformes, plasma
[4] = Half life measured as t1/2 in hours after iv administration in cynomolgus monkey; type: ADME, organism-based, Macaca fascicularis; conditions: in vivo
[5] = Area under the curve (AUC) after 3 mg/kg peroral administration in cynomolgus monkey; type: ADME, organism-based, Macaca fascicularis; set-up: dose 3 mg/kg, route oral; conditions: in vivo, po
Method in brief: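 Single oral dose of 3 mpk in cynomolgus monkeys, two animals per compound. Oral exposure is reported as AUC in μM·h.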

72 kDa type IV collagenase, sequence (P08253 whole entry): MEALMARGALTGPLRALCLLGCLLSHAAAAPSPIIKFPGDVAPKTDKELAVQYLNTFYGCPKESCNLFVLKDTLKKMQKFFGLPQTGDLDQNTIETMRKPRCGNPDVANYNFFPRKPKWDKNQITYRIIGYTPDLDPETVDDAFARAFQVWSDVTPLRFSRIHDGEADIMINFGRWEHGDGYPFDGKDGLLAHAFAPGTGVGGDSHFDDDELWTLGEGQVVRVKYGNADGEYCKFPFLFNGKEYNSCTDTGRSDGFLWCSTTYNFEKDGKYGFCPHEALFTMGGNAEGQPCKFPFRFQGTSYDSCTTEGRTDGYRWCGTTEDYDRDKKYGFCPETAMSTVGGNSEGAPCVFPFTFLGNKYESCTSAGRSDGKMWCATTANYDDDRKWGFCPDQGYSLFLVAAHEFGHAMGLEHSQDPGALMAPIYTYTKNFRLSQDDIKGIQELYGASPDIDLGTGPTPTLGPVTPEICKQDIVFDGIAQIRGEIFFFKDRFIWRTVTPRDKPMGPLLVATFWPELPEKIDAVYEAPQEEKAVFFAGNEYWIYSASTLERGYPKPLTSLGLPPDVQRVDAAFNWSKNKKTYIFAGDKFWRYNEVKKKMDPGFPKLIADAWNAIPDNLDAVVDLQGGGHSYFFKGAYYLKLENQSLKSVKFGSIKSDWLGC
Matrix metalloproteinase-9, sequence (P14780 whole entry): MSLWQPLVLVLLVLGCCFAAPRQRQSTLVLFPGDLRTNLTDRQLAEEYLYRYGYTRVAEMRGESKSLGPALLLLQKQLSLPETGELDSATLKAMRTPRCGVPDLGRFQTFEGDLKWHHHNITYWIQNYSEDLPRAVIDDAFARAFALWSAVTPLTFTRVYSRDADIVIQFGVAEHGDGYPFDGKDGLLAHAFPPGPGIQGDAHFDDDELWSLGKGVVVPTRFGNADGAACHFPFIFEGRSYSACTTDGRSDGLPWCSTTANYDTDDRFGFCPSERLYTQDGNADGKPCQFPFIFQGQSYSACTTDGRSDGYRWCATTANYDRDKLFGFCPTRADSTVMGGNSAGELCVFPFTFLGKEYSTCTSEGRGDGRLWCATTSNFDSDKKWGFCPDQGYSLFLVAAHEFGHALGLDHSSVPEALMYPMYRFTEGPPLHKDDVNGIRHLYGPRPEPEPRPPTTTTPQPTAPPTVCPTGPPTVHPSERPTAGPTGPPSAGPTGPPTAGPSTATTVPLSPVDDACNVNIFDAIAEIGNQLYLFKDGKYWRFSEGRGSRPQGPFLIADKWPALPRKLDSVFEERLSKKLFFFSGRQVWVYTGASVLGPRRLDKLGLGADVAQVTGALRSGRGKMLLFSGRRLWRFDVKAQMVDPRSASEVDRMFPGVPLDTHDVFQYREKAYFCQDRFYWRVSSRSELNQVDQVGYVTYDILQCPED
Neutrophil collagenase, sequence (P22894 whole entry): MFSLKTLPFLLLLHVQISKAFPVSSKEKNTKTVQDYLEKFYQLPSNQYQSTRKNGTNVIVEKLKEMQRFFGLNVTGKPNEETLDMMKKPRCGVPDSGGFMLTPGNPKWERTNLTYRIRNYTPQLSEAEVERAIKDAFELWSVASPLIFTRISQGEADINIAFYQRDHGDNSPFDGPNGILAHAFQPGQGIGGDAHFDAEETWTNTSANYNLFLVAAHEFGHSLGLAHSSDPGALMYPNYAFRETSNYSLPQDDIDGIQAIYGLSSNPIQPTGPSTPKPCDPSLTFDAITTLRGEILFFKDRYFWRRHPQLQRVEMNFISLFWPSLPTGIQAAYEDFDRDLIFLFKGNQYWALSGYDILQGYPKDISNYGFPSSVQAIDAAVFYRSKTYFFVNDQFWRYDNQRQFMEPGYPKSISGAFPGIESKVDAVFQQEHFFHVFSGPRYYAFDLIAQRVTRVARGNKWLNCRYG
Stromelysin-1, sequence (P08254 whole entry): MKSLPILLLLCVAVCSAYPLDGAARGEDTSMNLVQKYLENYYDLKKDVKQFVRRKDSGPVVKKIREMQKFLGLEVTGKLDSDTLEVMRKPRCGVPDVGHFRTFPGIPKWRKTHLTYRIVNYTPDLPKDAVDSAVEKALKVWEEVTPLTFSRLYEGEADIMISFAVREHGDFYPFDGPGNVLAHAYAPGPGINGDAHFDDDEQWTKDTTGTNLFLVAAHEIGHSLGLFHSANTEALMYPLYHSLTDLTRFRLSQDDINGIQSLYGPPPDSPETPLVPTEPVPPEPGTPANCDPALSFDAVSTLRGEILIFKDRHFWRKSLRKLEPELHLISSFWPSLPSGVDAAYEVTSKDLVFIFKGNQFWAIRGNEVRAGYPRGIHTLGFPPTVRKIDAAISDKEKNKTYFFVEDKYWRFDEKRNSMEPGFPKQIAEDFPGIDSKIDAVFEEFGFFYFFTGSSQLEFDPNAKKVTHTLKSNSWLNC

SMILES | pIC50 (Collagenase 3) | pIC50 [1] | pIC50 [2] | pIC50 (THP-1) | pIC50 (Matrilysin) | pIC50 (Interstitial collagenase) | pIC50 (Stromelysin-1) | pIC50 (Neutrophil collagenase) | AUC [3] [µM·h] | half-life [4] [h] | AUC [5] [µM·h]
CC1(C)OC[C@H]([C@@H](CS(=O)(=O)c2ccc(Oc3ccc(OC(F)(F)F)cc3)cc2)N(O)C=O)O1 (stereo in doubt) | 8.48 | 9.11 | 9.30 | < 4.30 | 4.96 | 5.05 | 7.92 | 8.30 |  |  | 
CNC(=O)[C@@H](NC(=O)[C@H](CC(C)C)[C@H](O)C(=O)NO)C(C)(C)C |  |  |  | 5.68 |  |  |  |  |  |  | 
CC1(C)NC(=O)N(CC(CS(=O)(=O)c2ccc(Oc3ccc(Cl)cc3)cc2)N(O)C=O)C1=O (stereo unspecified) |  | 9.49 | 9.02 |  |  | 7.05 |  |  | 17 | 5.6 | 
CC1(C)SCCN(S(=O)(=O)c2ccc(Oc3ccncc3)cc2)[C@H]1C(=O)NO [PRINOMASTAT] |  |  |  | 5.07 | 7.14 |  |  | 9.27 |  |  | 

Now from value to compound:

pIC50 (Collagenase 3) | pIC50 [1] | pIC50 [2] | pIC50 (THP-1) | pIC50 (Matrilysin) | pIC50 (Interstitial collagenase) | pIC50 (Stromelysin-1) | pIC50 (Neutrophil collagenase) | AUC [3] [µM·h] | half-life [4] [h] | AUC [5] [µM·h] | SMILES
 | 8.55 | 9.31 |  |  | < 4.30 |  |  | 8 | 1.9 |  | O=CN(O)C(CS(=O)(=O)c1ccc(Oc2ccc(OC(F)(F)F)cc2)cc1)C(CO)CO (stereo unspecified)
 | 9.24 | 8.77 |  |  | < 4.30 |  |  | 10 | 1.4 |  | O=CN(O)C(CCN1CCOCC1)CS(=O)(=O)c1ccc(Oc2ccc(OC(F)(F)F)cc2)cc1 (stereo unspecified)
 | 9.38 | 8.70 |  |  | < 4.30 |  |  |  |  | 28 | O=CN(O)C(CS(=O)(=O)c1ccc(Oc2ccc(OC(F)(F)F)cc2)cc1)C1CCC2(CC1)OCCO2 (stereo unspecified)
